Screening data as filed in PubChem.
Hits are enriched below; roughly 1.8% of the tested compounds scored in any of these assays.
Mdm2 ligase inh = inhibitors of human Mdm2 E3 ubiquitin ligase; Q00987; cell-based MDM2 ubiquitination luciferase reporter, 2 h; 0 = plate control, 100 = twice control, blank-subtracted; signal enhancement, % at 5 µM; 0.11% of 210,000 active;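 active means signal enhancement of 30% or more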;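 further: luminescence tracks abundance of the self-degrading MDM2-luciferase fusion protein; higher signal means inhibition of MDM2 E3 ligase activity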
Target sequence (Q00987 whole entry, looked up, the tested form may be a part): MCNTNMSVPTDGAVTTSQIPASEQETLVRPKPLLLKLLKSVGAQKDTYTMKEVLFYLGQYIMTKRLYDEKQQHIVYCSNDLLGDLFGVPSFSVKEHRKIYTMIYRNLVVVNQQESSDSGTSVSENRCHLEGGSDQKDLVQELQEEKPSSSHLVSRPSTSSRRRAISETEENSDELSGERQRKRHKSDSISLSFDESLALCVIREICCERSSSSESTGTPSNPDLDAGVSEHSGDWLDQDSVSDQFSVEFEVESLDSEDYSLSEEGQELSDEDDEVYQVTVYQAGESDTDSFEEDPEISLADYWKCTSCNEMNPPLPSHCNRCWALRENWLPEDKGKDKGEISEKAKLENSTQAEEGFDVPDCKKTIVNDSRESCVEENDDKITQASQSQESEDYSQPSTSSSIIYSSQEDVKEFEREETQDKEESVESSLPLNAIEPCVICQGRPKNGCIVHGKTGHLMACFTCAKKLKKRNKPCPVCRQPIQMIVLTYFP
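Material: Stable MDM2–luciferase fusion reporter cells | Amount: 2000 cells seeded into each well | Dosing: One concentration, 5 µM, with 0.2% DMSO | Incubation: 4 h cell settling then 2 h compound exposure, 37 °C | Measured by: Luciferase luminescence | Read-out basis: % enhancement relative to plate controls after blank subtraction | Benchmarks: Control and blank well means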
TNF necrop inh = TNF-alpha cell death inhibition in Jurkat FADD-/- cells; Jurkat FADD-/- TNF necroptosis rescue, ATP luminescence, 24 h; 0 = TNF only, 100 = no-TNF cells; activation (protection from cell death), % at 10 µM; 0.068% of 220,000 active;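 active means activation, meaning protection from cell death, of at least 50% relative to plate controls; inactive means activation below 50%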;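 further: necroptosis triggered by 40 ng/mL TNF-alpha added together with compound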
Autophagy mod = autophagy modulation, high-content screen; MEF GFP-LC3 puncta imaging; test concentration mostly 10 µM; 0.98% of 190,000 active; AID 463193; calls only at 10 µM (by protocol);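 active means percentage of spot-positive cells more than 3 SD above its plate mean, without a fluorescence outlier flag or 80% toxicity; inconclusive means no clear call, values can overlap the other calls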;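 further: spot-positive cell cutoff set from DMSO-treated cells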
Dynein transport = blocks dynein driven cargo transport along microtubules; 3617.4 mouse cells, GR-EGFP nuclear translocation imaging; test concentration mostly 20 µM; stimulated with dexamethasone, 1 µM; stronger effect = lower value; z-score, hits read low; 0.47% of 220,000 active; AID 1381;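 active means plate z-score of nuclear minus cytoplasmic receptor signal below a set negative limit, without overly bright fluorescence or cell loss, cut at about -3.5 in these data, passing the limit was not always enough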;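 further: z-score of nuclear minus cytoplasmic ring GR-EGFP intensity difference per well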
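Buffer or medium – tet-free medium with charcoal-stripped serum · Signal – automated 10x imaging of fixed Hoechst-stained cells · Also added – dexamethasone agonist, 1.0 µM final, for 30 min · Incubation – induction 48 h, compound 1 h, agonist 30 min · Read-out – GR-EGFP nuclear translocation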
zVAD death inh = blocks zVAD induced death of L929 cells | 0.38% of 220,000 active | L929 zVAD necroptosis rescue, ATP luminescence, 24 h; with zVAD 60 µM | viability rescue, % at 10 µM | AID 1377;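 active means activation, scaled between plate controls, above about 75%, limit read from the data; inactive means activation under that limit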;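 further: 0% = zVAD with DMSO and 100% = DMSO alone without zVAD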
Dynein confirm = dynein cargo transport inhibition, confirmation | AID 463116 | 69% of 1,000 active | 3617.4 GR-EGFP nuclear translocation imaging, dexamethasone-induced | calls only at 20 µM | shares compounds with Dynein transport;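 active means inhibition of receptor movement into the nucleus at or above a set limit in both runs, with normal cell brightness and cell count; inconclusive means limit reached in only one run, brightness and count normal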;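 further: dexamethasone at 1 µM final in well for 30 min; nuclear minus cytoplasmic GR-EGFP mean intensity difference in channel 2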
Active calls of the source: *; i = inactive; ? = inconclusive; . = no result given; + = active, no number.

SMILES	Mdm2 ligase inh	TNF necrop inh	Autophagy mod	Dynein transport	zVAD death inh	Dynein confirm
CC(C)C(=O)Nc1cccc(C(=O)Nc2nncs2)c1	-10	0	i	-0.93	0	.
N#C/C(=C\c1cccs1)C(=O)c1ccccc1Cl	-21	-12	.	-4.9*	0	+
COc1cccc(NC(=O)COc2nc3ccccc3nc2C)c1	-15	0	i	-0.12	1	.
NC(=O)c1ccsc1NC(=O)C1CCCN1S(=O)(=O)c1ccc(Cl)cc1 (stereo unspecified)	8	0	i	0.62	2	.
COc1cc(/C=C/C(=O)c2ccc(F)cc2)cc(OC)c1OC	-11	-10	i	-4.7*	0	+
COc1cc(NC(=O)c2ccccc2Cl)ccc1NC(=O)c1cccs1	-6	1	i	1.5	-1	.
Cc1ccccc1-n1sc2cc(F)ccc2c1=O	-18	-7	i	-4.8*	0	+
COc1ccc(C(=O)/C=C/C(=O)N(CC(=O)NC2CCCCC2)Cc2ccccc2)c(O)c1	20	-15	i	-4.6*	20	+
CC1CCC(C(C)C)C(OC(=O)Cn2c(-c3ccc(Cl)cc3)[n+](C)c3ccccc32)C1 (stereo unspecified)	-25	-19	.	0.087	9	.
COc1ccc2c(c1)c1nc3ccccc3nc1n2Cc1ccc(OC)c(OC)c1	2	4	i	-0.51	1	.
CC(=O)Nc1ccc(-c2cc(NC(C)=O)n(-c3ccccc3)n2)cc1	-11	2	i	0.34	1	.
CCN(CC)S(=O)(=O)c1ccc(OC)c(NC(=O)CSc2cc(C)ccc2C)c1	-3	3	i	0.0083	1	.
COc1cc(/C=N/Nc2ccccn2)cc(OC)c1O	-10	33	i	1.5	12	.
CCOC(=O)COc1ccc(C2NC(C(=O)O)CS2)cc1 (stereo unspecified)	-9	0	i	-0.12	1	.
O=C(CNCc1ccc(F)cc1)Nc1ccccc1[N+](=O)[O-]	-13	1	i	0.68	0	.
Cc1ccc(Nc2c(-c3ccc(C)o3)nc3cnccn23)cc1	-12	-4	i	-3.2	0	.
O=c1cc(O)sc2ccccc12	-17	0	i	-0.34	0	.
CCOC(=O)c1cn(-c2c(Cl)cccc2Cl)c2cc(Cl)c([N+](=O)[O-])cc2c1=O	6	-2	i	-4.4*	.	+
Cc1nc2c(ccc3nc(NC(=O)c4ccc(S(=O)(=O)N(C)C)cc4)sc32)s1	-13	-1	i	-4.1*	8	i
CCOC(=O)C1CCN(C(=O)Nc2ccc3nc(-c4ccco4)c(-c4ccco4)nc3c2)CC1	-7	-8	i	-4.5*	0	i
Cc1ccc(N2C(=O)c3cccc4c(N)ccc(c34)C2=O)c2cccnc12	.	-18	.	-5.4*	-1	?
COc1ccc(C(=O)Nc2ccc(/C(C)=N/NC(=O)c3ccccc3O)cc2)cc1OC	.	5	i	0.38	12	.
N#Cc1c(Cl)c(Cl)c2nnc(-c3ccc(Br)cc3)n2c1Cl	-14	-4	i	-6.3*	0	+
CC(=O)c1ccc(OCC(C)Oc2ccc(C#N)cc2)cc1 (stereo unspecified)	-11	-2	.	0.26	1	.
Cn1cc([N+](=O)[O-])c(C(=O)Nc2cc(Oc3ccccc3)cc([N+](=O)[O-])c2)n1	13	-3	i	-3.9*	-1	+
SMILES	Mdm2 ligase inh	TNF necrop inh	Autophagy mod	Dynein transport	zVAD death inh	Dynein confirm
C=CCNCCCOc1ccc(Cl)cc1C(C)(C)C	-12	8	i	-6.7*	7	i
CC(=O)Nc1ccc(C(=O)Cn2c3[n+](c4c(F)c(F)ccc42)CCCCC3)cc1	-4	0	i	-0.32	1	.
CCC(Oc1ccccc1)C(=O)NCc1ccc(S(N)(=O)=O)cc1 (stereo unspecified)	6	1	i	-0.17	1	.
N#CC1(C#N)C(c2ccccc2)OC23CCCCC2C1(C#N)C(=N)O3 (stereo unspecified)	.	-2	i	-4.2*	0	+
O=c1[nH]sc2ccccc12	-7	-5	i	-3.8*	-1	+
CC(C)Cn1c([N+](=O)[O-])nc2c1c(=O)[nH]c(=O)n2C	-1	4	.	-7.3*	-2	+
COc1ccc(CNC(=O)Cn2nnc3ccccc3c2=O)cc1	-5	2	.	-5.3*	-1	i
O=C(O)c1cc(NC(=O)c2ccccc2[N+](=O)[O-])ccc1O	0	-1	i	0.64	5	.
O=C1C(Cl)=C(Nc2ccc3cn[nH]c3c2)C(=O)c2ccccc21	.	-25	.	-3.9*	-4	+
CC(C)Cc1nnc(NC(=O)CSc2nc(-c3ccccc3)cc(=O)[nH]2)s1	-9	0	i	0.098	0	.
COc1ccccc1NC(=O)CSc1nnc(C2CCCCC2)n1-c1ccccc1	.	-1	.	-0.37	-1	.
COc1cc(NC(=O)Cn2ncc(Cl)c(Cl)c2=O)c(C)cc1[N+](=O)[O-]	-25	-15	+	-3.8*	-3	+
CCOc1ccc2nc(SC3CC(=O)N(c4ccc(OC)cc4OC)C3=O)sc2c1 (stereo unspecified)	-9	-12	i	-4.9*	-1	+
Cc1ccc(C(=O)Oc2oc(-c3ccco3)nc2C=Nc2ccc(Cl)cc2)cc1	-22	-1	i	-3.7*	0	+
Cc1ccc(N/C(N)=N/c2nc(C)cc(N3CCCCC3)n2)c(C)c1	-44	-6	i	-0.32	7	.
COc1ccc(C(=O)n2nc(-c3ccco3)nc2SC)cc1OC	-29	-11	i	-4*	0	i
CCc1cccc2cc3c(N)c(C(=O)Nc4ccc(S(=O)(=O)N5CCCC5)cc4)sc3nc12	6	4	+	-6.6	19	i
Cc1ccc(Nc2c(-c3ccccc3)nc3cnccn23)cc1	-24	0	i	-0.68	-2	.
CCOCCCNc1nc2c(C)cccn2c(=O)c1/C=C1\SC(=S)N(C(C)CC)C1=O (stereo unspecified)	-16	-3	.	-6.3	0	.
Cc1ccc2c(c1)Oc1ccc([N+](=O)[O-])cc1C(=O)N2	-4	0	i	0.86	2	.
CCOc1ccc(C(=O)C(CCC(CN(C)C)C(=O)c2ccc(OCC)cc2)CN(C)C)cc1 (stereo unspecified)	-18	-14	i	-4.1*	55	i
